Assay [1] is described as follows: Her2 expression decrease, cell viability multiplex – SKBR3 breast tumor cells, AlphaScreen, ATP viability, primary screen (AID 461;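 active = Her2 level under about 52% in both replicate screens, with viability over 70% of control, limit read from the data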;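 as to Her2 level: lower value means less Her2 protein in the cells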;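 as to viability: percent of carrier control wells set as 100% viability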). To be noted: SKBR3 Her2 protein level, 18-24 h, measured here: SKBR3 viability, ATP luminescence, at 10 µM. On the technique in general: In Alpha technology, singlet oxygen from a donor bead excites a nearby acceptor bead.
For assay [2], the target named is Receptor tyrosine-protein kinase erbB-2 (Homo sapiens) (UniProt P04626). The description is as above. To be noted: 18-24 h, at 10 µM, stronger effect = lower value.
Assay [3] can be described thus: reduced viability of SK-BR-3 breast cancer cells – cell-based, 24 h, human, pilot screen (AID 572).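 Also: compound exposure lasted between 18 and 24 h rather than exactly 24 h; 100% = carrier-treated control wells.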 To be noted: SK-BR-3 viability, CellTiter-Glo luminescence, at 10 µM, stronger effect = lower value. In general terms: In ATP-based viability assays light output follows the ATP content of the culture.
Assay [4] is described as follows: HUVEC growth inhibition – cell-based, human, primary screen (AID 575;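 active = viability at or below 30% in both replicate assays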;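 also: 100% = median of untreated cell wells with 0.1% DMSO on each plate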). To be noted: HUVEC proliferation, CellTiter-Glo luminescence, 72 h; at 10 µM; stronger effect = lower value. The method in brief:
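Test system: HUVEC primary cells. Quantity: 1250 endothelial cells in each well. Dosing: single-point 10 µM, DMSO 0.1% final. Incubation: 72 h treatment at 37 °C. Measured by: CTG luminescence. Control set: DMSO cell controls and MePR drug controls. Plate: collagen-coated 384-well format.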

A short description of assay [5]: H69AR cell proliferation blockers – human, duplicate replicates, primary screen (AID 580;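 active = viability at or under a set limit in both replicates, limit being median viability minus 3 SD, cut at about 48% in these data, passing the limit was not always enough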;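 also: 100% = mean luminescence of untreated wells and 0% = no signal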). The following applies: H69AR lung tumor cells viability, ATP luminescence, 72 h; at 10 µM; stronger effect = lower value.
The nature of assay [6]: MRP1 drug-resistance reversers in H69AR cells – cell-based, doxorubicin co-treatment, pilot screen (AID 601;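 active = viability loss from added drug above about 55%, and viability with drug at most 40%, in both replicates, limit read from the data, passing the limit was not always enough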). The following applies: CellTiter-Glo, 72 h, at 10 µM; for differential viability (reversal): stronger effect = higher value.
Assay [7] in a line: yeast transport mutant growth inhibition pilot in 384-well plates, post-Golgi transport modulator project (AID 636; in the data active = inhibition above about 31%). To be noted: absorbance 615 nm, about 18 h, stronger effect = higher value.
The nature of assay [8]: growth suppression of yeast trafficking mutant, preliminary HTS, modulators of trafficking downstream of Golgi apparatus project, 1536-format plate, OD 615 nm (AID 637; in the data active = inhibition above about 30%). The following applies: yeast transport mutant growth, absorbance 615 nm, 18 h; stronger effect = higher value.
Setting [9] is: H69AR cells + 2 uM doxorubicin, measured here: viability with 2 uM doxorubicin, stronger effect = lower value.
Setting [10] is: H69AR cells, compound alone cytotoxicity.

Activity calls are given as the source filed them.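 The calls were made as follows, unless noted: active = viability at or below 10% of carrier control in both of two separate runs; inconclusive = viability at or below 10% in only one of the two runs; inactive = the rest.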

Chain of Receptor tyrosine-protein kinase erbB-2 (Homo sapiens) (P04626 whole entry, looked up): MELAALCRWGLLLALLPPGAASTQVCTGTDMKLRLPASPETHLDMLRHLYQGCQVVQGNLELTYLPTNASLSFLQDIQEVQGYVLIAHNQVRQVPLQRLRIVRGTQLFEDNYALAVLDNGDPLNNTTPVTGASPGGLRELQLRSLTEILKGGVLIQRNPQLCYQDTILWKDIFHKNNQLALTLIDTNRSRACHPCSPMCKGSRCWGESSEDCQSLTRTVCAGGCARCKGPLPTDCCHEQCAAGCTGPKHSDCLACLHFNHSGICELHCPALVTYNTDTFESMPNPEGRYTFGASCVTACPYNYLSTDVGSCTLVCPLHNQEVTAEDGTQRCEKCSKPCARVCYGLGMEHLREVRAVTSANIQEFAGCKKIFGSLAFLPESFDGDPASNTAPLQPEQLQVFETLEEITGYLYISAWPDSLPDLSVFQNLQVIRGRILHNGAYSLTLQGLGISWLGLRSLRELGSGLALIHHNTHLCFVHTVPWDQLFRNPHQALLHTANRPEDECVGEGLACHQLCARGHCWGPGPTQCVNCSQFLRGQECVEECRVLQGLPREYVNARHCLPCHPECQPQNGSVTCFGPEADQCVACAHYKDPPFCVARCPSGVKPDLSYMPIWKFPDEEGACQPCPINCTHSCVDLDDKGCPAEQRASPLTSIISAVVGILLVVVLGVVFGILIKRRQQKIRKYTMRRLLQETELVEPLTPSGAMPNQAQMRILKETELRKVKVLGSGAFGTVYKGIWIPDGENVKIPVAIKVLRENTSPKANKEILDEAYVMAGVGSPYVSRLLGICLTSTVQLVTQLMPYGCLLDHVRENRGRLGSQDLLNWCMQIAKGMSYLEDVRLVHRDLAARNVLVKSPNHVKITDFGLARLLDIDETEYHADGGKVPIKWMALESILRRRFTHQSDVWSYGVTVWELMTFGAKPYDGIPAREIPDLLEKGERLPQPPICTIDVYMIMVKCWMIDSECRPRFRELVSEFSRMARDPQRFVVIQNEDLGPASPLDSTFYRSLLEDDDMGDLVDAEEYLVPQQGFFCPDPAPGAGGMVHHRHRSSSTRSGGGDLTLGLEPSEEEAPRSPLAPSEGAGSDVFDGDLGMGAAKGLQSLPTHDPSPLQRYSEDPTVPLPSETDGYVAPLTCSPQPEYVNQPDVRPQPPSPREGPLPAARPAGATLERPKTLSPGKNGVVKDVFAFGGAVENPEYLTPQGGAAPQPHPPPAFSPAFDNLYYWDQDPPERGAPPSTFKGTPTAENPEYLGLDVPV

`CCN(CCNC(=O)CS(=O)(=O)Cc1nc(-c2cccc(OC)c2)oc1C)c1ccccc1`: the viability (usually a read-out of living cells in per cent, often relative to untreated cells) in assay [1] is 97.5%; in assay [3] it was 97.5% (inactive); in assay [4] it was 78.4% (inactive); in assay [5] it was 99% (inactive); in assay [6] (setting [9]), 110%; in assay [6] (setting [10]) it was 99%. The Her2 level in assay [2] is 105% (inactive). In assay [6] (H69AR cells + 2 uM doxorubicin), the differential viability (reversal) was -10.6% (inactive). Also, the results for the inhibition in assay [7] and in assay [8] were -6.67% (inactive) and -0.48% (inactive), respectively.

Take `O=C(O)c1cc(/C=N\O)ccc1OCc1ccccc1`: the viability in assay [1] is 114%; in assay [3], 114% (inactive); in assay [4], 95.9% (inactive); in assay [5], 103% (inactive); in assay [6] (setting [9]) it was 91.2%; in assay [6] (setting [10]), 103%. The Her2 level in assay [2] was 106% (inactive). In addition, the differential viability (reversal) in assay [6] (H69AR cells + 2 uM doxorubicin) is 11.7% (inactive). Further, the values for the inhibition in assay [7] and in assay [8] were -5.33% (inactive) and 1.29% (inactive), respectively.

For the compound `Cn1c(=O)[nH]c(=O)c2[nH]c(CN3CCN(C(=O)c4ccco4)CC3)nc21`, the viability was 98.5% in assay [1]; 98.5% (inactive) in assay [3]; 90.3% (inactive) in assay [4]; 107% (inactive) in assay [5]; 92.9% in assay [6] (setting [9]); 107% in assay [6] (setting [10]). The Her2 level in assay [2] is 80% (inactive). Also, in assay [6] (H69AR cells + 2 uM doxorubicin), the differential viability (reversal) was 13.8% (inactive). The inhibition (commonly the drop in the measured response relative to a control, in per cent) in assay [7] was -1.58% (inactive); in assay [8], 0.73% (inactive).

For the compound `Cc1cc(=O)[nH]c(=S)n1-c1ccccc1`, the viability was 99.5% in assay [1]; 99.5% (inactive) in assay [3]; 101% (inactive) in assay [4]; 100% (inactive) in assay [5]; 82.6% in assay [6] (setting [9]); 100% in assay [6] (setting [10]). Besides, in assay [2], the Her2 level is 74.5% (inactive). In assay [6] (H69AR cells + 2 uM doxorubicin), the differential viability (reversal) is 17.7% (inactive). The results for the inhibition in assay [7] and in assay [8] were -7.03% (inactive) and 3.33% (inactive), respectively.

For the compound `O=C(CSc1nnc(-c2ccccc2Cl)n1Cc1ccco1)Nc1ccc2c(c1)OCCO2`, the viability in assay [1] is 83.5%; in assay [3], 83.5% (inactive); in assay [4], 93.9% (inactive); in assay [5], 77.7% (inactive); in assay [6] (setting [9]), 90.5%; in assay [6] (setting [10]) it was 77.7%. Moreover, the Her2 level in assay [2] was 80% (inactive). For the same compound, the differential viability (reversal) in assay [6] (H69AR cells + 2 uM doxorubicin) was -12.8% (inactive). For the same compound, the inhibition in assay [7] was -3.07% (inactive); in assay [8], -4.75% (inactive).

For the compound `CN(C1CCCCC1)S(=O)(=O)c1ccc(NC(=O)c2ccco2)cc1`, the viability in assay [1] was 91.5%; in assay [3], 91.5% (inactive); in assay [4] it was 80.4% (inactive); in assay [5], 99.3% (inactive); in assay [6] (setting [9]) it was 95.1%; in assay [6] (setting [10]) it was 99.3%. The Her2 level in assay [2] was 91.5% (inactive). The differential viability (reversal) in assay [6] (H69AR cells + 2 uM doxorubicin) was 4.14% (inactive). Besides, the inhibition in assay [7] was -5.26% (inactive); in assay [8], -0.67% (inactive).

Turning to `COc1cc(C)nc(OCCNC(=O)COc2ccc(Cl)cc2C)n1`, the viability is 96.5% in assay [1]; 96.5% (inactive) in assay [3]; 95.2% (inactive) in assay [4]; 107% (inactive) in assay [5]; 98% in assay [6] (setting [9]); 107% in assay [6] (setting [10]). For the same compound, in assay [2], the Her2 level is 100% (inactive). Moreover, in assay [6] (H69AR cells + 2 uM doxorubicin), the differential viability (reversal) is 8.69% (inactive). For the same compound, the inhibition was -0.93% (inactive) in assay [7] and 1.64% (inactive) in assay [8].

With `CCOC(=O)c1c(N)sn(-c2ccccc2)c1=S`, the viability in assay [1] was 87%; in assay [3], 87% (inactive); in assay [4], 101% (inactive); in assay [5], 85.3% (inactive); in assay [6] (setting [9]), 90.6%; in assay [6] (setting [10]) it was 85.3%. The Her2 level in assay [2] is 108% (inactive). In addition, the differential viability (reversal) in assay [6] (H69AR cells + 2 uM doxorubicin) is -5.28% (inactive). Moreover, the figures for the inhibition in assay [7] and in assay [8] were -0.9% (inactive) and 2.17% (inactive), respectively.

In the case of `COCCOC(=O)c1[nH]c2c(c1C)C(=O)CC(c1ccc(N(C)C)cc1)C2` (stereo not given), the viability was 111% in assay [1]; 111% (inactive) in assay [3]; 91.1% (inactive) in assay [4]; 83.5% (inactive) in assay [5]; 104% in assay [6] (setting [9]); 83.5% in assay [6] (setting [10]). The Her2 level in assay [2] was 116% (inactive). In addition, the differential viability (reversal) in assay [6] (H69AR cells + 2 uM doxorubicin) is -20.9% (inactive). For the same compound, the values for the inhibition in assay [7] and in assay [8] were -6.16% (inactive) and -5.87% (inactive), respectively.

`COc1ccc(N2CCN(c3nc4c(c(=O)[nH]c(=O)n4C)n3CCCc3ccccc3)CC2)cc1`: the viability was 120% in assay [1]; 120% (inactive) in assay [3]; 94% (inactive) in assay [4]; 84.9% (inactive) in assay [5]; 87% in assay [6] (setting [9]); 84.9% in assay [6] (setting [10]). Besides, the Her2 level in assay [2] was 102% (inactive). Moreover, in assay [6] (H69AR cells + 2 uM doxorubicin), the differential viability (reversal) is -2.09% (inactive). Besides, the inhibition in assay [7] was -6.8% (inactive); in assay [8] it was 0.48% (inactive).

`Cc1cc(C)n2cc(CSc3nnnn3C)nc2n1`: the viability is 84.5% in assay [1]; 84.5% (inactive) in assay [3]; 87.8% (inactive) in assay [4]; 85.7% (inactive) in assay [5]; 86% in assay [6] (setting [9]); 85.7% in assay [6] (setting [10]). For the same compound, the Her2 level in assay [2] was 92% (inactive). Besides, the differential viability (reversal) in assay [6] (H69AR cells + 2 uM doxorubicin) was -0.355% (inactive). In addition, the inhibition in assay [7] was 0.51% (inactive); in assay [8], 6.17% (inactive).

`O=C(C1CCN(S(=O)(=O)N2CCC3(CC2)OCCO3)CC1)N1CCOCC1`: the viability in assay [1] is 98%; in assay [3], 98% (inactive); in assay [4], 99.4% (inactive); in assay [5] it was 94.1% (inactive); in assay [6] (setting [9]) it was 90.3%; in assay [6] (setting [10]) it was 94.1%. In assay [2], the Her2 level was 114% (inactive). Moreover, the differential viability (reversal) in assay [6] (H69AR cells + 2 uM doxorubicin) is 3.86% (inactive). The inhibition was 0.92% (inactive) in assay [7] and 7.38% (inactive) in assay [8].

Turning to `CC(=O)Nc1ccc(OCC(O)Cn2nc(C)nc2C)cc1` (stereo not given), the viability in assay [1] was 93%; in assay [3], 93% (inactive); in assay [4], 81.3% (inactive); in assay [5], 91% (inactive); in assay [6] (setting [9]), 96.5%; in assay [6] (setting [10]), 91%. Further, the Her2 level in assay [2] was 86.5% (inactive). The differential viability (reversal) in assay [6] (H69AR cells + 2 uM doxorubicin) is -5.46% (inactive). Moreover, the inhibition was -1.67% (inactive) in assay [7] and -4.83% (inactive) in assay [8].

Turning to `CSc1ccc(S(=O)(=O)Nc2cccc(F)c2)cc1`, the viability in assay [1] is 96%; in assay [3] it was 96% (inactive); in assay [4], 97.7% (inactive); in assay [5] it was 97.3% (inactive); in assay [6] (setting [9]) it was 97.6%; in assay [6] (setting [10]) it was 97.3%. In addition, the Her2 level in assay [2] was 76% (inactive). Further, the differential viability (reversal) in assay [6] (H69AR cells + 2 uM doxorubicin) is -0.325% (inactive). Also, the inhibition was -5.26% (inactive) in assay [7] and -5.33% (inactive) in assay [8].

For `Cc1ccc(NC(=O)CSc2nnc(NC(=O)CN3CCOCC3)s2)cc1`, the viability in assay [1] was 102%; in assay [3], 102% (inactive); in assay [4], 98% (inactive); in assay [5], 94.1% (inactive); in assay [6] (setting [9]) it was 84.4%; in assay [6] (setting [10]), 94.1%. In addition, the Her2 level in assay [2] was 82% (inactive). Besides, the differential viability (reversal) in assay [6] (H69AR cells + 2 uM doxorubicin) is 9.71% (inactive). Besides, the inhibition in assay [7] was -5.33% (inactive); in assay [8], -2.46% (inactive).

The values are drawn from PubChem BioAssay.
